From ChEMBL document CHEMBL6127150, “Discovery of PARP1-Sparing Inhibitors for Protein ADP-Ribosylation” (ACS Med Chem Lett, 2024)
Calls of active or inactive are those of the source. No cut-off for these calls is given here.

Assays:
HAP1 [1] = test: Inhibition of PARP in human HAP1 PARP1-KO cell lysates assessed as reduction in protein ADP-ribosylation at 100 uM using NAD+ as substrate measured after 2 hrs by immunoblot analysis; type: subcellular
How it was run: (§1)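 HAP1 or HAP1/PARP1-KO cell lysates were ADP-ribosylated without or with 100 μM compound. Protein ADP-ribosylation was detected by immunoblot with the AF1521 macrodomain pan-ADPr binding reagent, with anti-GAPDH as loading control. Densitometric signal was normalized to loading control and tested for significance.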

HAP1 [2] = test: Inhibition of PARP in human HAP1 cell lysates assessed as reduction in protein ADP-ribosylation at 100 uM using NAD+ as substrate measured after 2 hrs by immunoblot analysis; type: subcellular; how it was run: as §1
[3] = target: T1, Poly [ADP-ribose] polymerase 2 (Homo sapiens, UniProt Q9UGN5); test: Inhibition of human full-length PARP2 expressed in bacterial expression system assessed as reduction in enzyme mediated autoPARylation at 100 uM using NAD+ as substrate preincubated for 30 mins followed by substrate addition and measured after 2 hrs by immunoblot analysis; details: time 2.5 hrs
How it was run: (§2)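 Full-length human PARP1 or PARP2, expressed recombinantly in and purified from bacteria, auto-PARylated without or with 100 μM compound. Read-out was immunoblot with an anti-PAR antibody. Loading control was anti-His₆ for PARP1 and anti-PARP2 antibody for PARP2. Signal was quantified by densitometry normalized to the loading control, with significance testing.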

[4] = target: T1, Poly [ADP-ribose] polymerase 2; test: Inhibition of human full-length PARP2 expressed in bacterial expression system assessed as reduction in enzyme mediated autoPARylation using NAD+ as substrate preincubated for 30 mins followed by substrate addition and measured after 2 hrs by immunoblot analysis
[5] = target: T2, Protein mono-ADP-ribosyltransferase PARP10 (Homo sapiens) (UniProt Q53GL7); test: Inhibition of human PARP10 catalytic domain expressed in bacterial expression system assessed as reduction in enzyme mediated autoPARylation at 100 uM using NAD+ as substrate measured after 2 hrs by immunoblot analysis
T2 sequence (whole entry): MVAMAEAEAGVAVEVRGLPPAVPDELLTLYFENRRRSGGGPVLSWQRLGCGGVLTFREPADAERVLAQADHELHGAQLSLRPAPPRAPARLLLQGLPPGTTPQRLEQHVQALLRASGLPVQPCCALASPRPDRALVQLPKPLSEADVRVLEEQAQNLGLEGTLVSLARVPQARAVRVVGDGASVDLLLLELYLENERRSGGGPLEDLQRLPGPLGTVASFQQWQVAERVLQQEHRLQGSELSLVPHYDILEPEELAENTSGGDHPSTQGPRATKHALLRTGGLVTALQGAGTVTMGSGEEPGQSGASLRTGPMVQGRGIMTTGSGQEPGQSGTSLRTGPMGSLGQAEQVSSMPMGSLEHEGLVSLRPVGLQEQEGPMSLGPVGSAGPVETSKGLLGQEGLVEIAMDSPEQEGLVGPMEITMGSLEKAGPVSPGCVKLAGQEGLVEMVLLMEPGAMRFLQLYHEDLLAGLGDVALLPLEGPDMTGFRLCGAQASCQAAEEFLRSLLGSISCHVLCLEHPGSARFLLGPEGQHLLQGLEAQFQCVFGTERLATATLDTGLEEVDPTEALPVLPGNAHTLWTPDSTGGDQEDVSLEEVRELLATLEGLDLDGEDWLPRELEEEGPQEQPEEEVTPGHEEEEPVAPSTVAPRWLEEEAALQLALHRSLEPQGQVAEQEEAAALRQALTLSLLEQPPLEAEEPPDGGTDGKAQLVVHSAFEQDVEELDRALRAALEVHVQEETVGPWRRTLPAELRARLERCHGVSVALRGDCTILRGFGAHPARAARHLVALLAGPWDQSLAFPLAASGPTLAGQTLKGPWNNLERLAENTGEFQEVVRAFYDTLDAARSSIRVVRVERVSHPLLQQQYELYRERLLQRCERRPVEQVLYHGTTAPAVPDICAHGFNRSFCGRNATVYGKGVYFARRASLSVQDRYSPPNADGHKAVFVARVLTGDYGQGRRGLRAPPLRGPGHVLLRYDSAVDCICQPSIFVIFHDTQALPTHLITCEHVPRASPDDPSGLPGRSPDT
How it was run: (§3)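 Catalytic domains of human PARP5a (PARylation) and PARP10 (MARylation), bacterially expressed and purified, were auto-ADP-ribosylated with NAD⁺ without or with 100 μM compound. Detection was by immunoblot using the AF1521 macrodomain pan-ADPr binding reagent, with anti-His₆ loading control. Densitometry was normalized to the loading control.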

[6] = target: T3, Poly [ADP-ribose] polymerase tankyrase-1 (Homo sapiens) (UniProt O95271); test: Inhibition of human PARP5a catalytic domain expressed in bacterial expression system assessed as reduction in enzyme mediated autoPARylation at 100 uM using NAD+ as substrate measured after 2 hrs by immunoblot analysis; how it was run: as §3
T3 sequence (whole entry): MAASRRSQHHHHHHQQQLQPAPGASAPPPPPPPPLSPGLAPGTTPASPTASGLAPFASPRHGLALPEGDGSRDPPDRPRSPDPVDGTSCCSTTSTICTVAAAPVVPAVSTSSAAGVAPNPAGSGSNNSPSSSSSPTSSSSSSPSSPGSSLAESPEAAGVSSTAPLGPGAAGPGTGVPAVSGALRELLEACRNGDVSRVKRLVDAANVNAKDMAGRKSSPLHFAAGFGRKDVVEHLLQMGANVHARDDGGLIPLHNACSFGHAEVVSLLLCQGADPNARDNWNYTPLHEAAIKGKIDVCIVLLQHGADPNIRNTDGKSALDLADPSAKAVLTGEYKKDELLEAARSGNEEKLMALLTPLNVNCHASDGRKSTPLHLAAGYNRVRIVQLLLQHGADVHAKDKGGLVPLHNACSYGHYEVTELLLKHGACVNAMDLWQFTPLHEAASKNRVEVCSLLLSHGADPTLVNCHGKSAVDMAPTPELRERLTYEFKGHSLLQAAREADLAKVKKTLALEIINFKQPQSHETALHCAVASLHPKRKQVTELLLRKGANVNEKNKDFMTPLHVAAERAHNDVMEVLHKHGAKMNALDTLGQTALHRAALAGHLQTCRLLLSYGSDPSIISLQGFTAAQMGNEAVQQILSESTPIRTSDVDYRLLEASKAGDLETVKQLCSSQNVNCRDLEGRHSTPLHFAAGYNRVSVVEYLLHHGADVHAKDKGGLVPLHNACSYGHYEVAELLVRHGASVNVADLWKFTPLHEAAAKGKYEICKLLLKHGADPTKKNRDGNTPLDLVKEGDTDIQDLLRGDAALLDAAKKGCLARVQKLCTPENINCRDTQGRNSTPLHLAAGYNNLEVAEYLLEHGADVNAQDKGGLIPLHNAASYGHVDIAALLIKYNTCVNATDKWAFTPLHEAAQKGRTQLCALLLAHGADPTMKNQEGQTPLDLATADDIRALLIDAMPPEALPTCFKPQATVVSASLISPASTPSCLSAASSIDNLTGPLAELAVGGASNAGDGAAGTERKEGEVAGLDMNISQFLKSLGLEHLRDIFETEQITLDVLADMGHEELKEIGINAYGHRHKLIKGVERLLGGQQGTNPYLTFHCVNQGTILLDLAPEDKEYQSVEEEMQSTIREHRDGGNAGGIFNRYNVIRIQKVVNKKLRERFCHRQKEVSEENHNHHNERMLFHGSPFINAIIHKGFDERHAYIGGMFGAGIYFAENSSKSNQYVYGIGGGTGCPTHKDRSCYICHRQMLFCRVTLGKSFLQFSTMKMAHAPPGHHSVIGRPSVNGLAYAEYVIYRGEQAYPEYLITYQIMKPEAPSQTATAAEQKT

[7] = target: Poly [ADP-ribose] polymerase 1 (Homo sapiens) (UniProt P09874); test: Inhibition of human full-length PARP1 expressed in bacterial expression system assessed as reduction in enzyme mediated autoPARylation at 100 uM using NAD+ as substrate preincubated for 30 mins followed by substrate addition and measured after 2 hrs by immunoblot analysis; details: time 2.5 hrs; how it was run: as §2
[8] = target: T4, Protein mono-ADP-ribosyltransferase PARP10 (Homo sapiens, UniProt Q53GL7); test: Inhibition of human PARP10 catalytic domain expressed in bacterial expression system assessed as reduction in enzyme mediated autoPARylation using NAD+ as substrate measured after 2 hrs by immunoblot analysis
T4 sequence (Q53GL7 whole entry): T2 sequence (whole entry)

Poly [ADP-ribose] polymerase 1 (Homo sapiens), sequence (P09874 whole entry, the tested form may be a part): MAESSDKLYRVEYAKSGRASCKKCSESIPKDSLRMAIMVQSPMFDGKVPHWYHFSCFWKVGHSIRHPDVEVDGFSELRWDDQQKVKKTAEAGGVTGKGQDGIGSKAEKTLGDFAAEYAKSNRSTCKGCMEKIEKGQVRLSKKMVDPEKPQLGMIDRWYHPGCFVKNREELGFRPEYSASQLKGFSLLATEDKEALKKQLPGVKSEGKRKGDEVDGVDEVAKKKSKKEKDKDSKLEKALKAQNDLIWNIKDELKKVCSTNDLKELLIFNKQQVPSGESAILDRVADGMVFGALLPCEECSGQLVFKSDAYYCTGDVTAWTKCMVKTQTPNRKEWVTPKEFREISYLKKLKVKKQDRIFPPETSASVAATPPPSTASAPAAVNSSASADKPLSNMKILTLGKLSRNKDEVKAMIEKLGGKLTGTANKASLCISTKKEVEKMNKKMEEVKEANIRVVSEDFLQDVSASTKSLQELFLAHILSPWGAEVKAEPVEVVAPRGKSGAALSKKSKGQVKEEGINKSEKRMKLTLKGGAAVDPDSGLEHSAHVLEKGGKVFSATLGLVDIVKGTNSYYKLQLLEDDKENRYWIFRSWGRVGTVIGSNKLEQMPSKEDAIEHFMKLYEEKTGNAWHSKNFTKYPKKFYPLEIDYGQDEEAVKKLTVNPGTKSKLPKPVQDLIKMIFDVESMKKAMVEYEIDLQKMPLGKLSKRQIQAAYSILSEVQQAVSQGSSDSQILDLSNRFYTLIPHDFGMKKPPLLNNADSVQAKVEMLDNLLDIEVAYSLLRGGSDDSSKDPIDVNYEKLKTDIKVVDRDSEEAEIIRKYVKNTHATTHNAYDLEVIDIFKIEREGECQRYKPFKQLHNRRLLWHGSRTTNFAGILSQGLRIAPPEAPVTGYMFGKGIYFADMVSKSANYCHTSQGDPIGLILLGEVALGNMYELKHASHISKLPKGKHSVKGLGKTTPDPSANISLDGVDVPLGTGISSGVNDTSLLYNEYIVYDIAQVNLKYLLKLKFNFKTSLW
T1 sequence (Q9UGN5 whole entry): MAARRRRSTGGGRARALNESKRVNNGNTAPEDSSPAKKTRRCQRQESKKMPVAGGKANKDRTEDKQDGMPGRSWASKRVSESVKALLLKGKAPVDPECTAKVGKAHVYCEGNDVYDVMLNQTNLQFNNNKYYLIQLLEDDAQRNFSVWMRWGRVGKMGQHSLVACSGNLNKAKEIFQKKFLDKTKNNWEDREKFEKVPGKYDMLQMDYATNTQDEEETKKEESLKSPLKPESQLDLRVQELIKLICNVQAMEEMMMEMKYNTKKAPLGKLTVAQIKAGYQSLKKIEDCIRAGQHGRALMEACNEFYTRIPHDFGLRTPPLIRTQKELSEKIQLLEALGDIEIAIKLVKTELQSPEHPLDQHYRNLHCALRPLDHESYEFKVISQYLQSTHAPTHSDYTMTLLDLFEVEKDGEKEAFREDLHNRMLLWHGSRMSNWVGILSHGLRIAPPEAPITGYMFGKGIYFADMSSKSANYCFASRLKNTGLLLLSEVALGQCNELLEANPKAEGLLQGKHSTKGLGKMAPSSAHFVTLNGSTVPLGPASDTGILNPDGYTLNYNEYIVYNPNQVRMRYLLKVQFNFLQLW

CC(=O)c1cccc(CCOc2ccc(F)cc2C(N)=O)c1
inhibition (HAP1 [1]): Active
inhibition (HAP1 [2]): Active
inhibition [3]: Active
IC50 [4]: 51.5 µM
inhibition [5]: Active
inhibition [6]: Active
inhibition [7]: inactive
IC50 [8]: 36.9 µM

CC(=O)c1cccc(CNc2ccccc2C(N)=O)c1
inhibition [7]: inactive

CC(=O)c1cccc(COc2ccccc2C(N)=O)c1
inhibition (HAP1 [1]): Active
inhibition (HAP1 [2]): Active
inhibition [3]: Active
IC50 [4]: 102 µM
inhibition [5]: Active
inhibition [6]: Active
inhibition [7]: inactive
IC50 [8]: 15.3 µM

CC(=O)c1cccc([C@H](C)Oc2ccccc2C(N)=O)c1
inhibition [3]: Active

CC(=O)c1cccc([C@@H](C)Oc2ccccc2C(N)=O)c1
inhibition [3]: Active

CC(=O)c1cc(COc2ccccc2C(N)=O)ccc1F
inhibition (HAP1 [1]): Active
inhibition (HAP1 [2]): Active
inhibition [3]: Active
IC50 [4]: 50.1 µM
inhibition [5]: Active
inhibition [6]: Active
inhibition [7]: inactive
IC50 [8]: 39.4 µM

CC(=O)c1cccc(CCOc2ccccc2C(N)=O)c1
inhibition (HAP1 [1]): Active
inhibition (HAP1 [2]): Active
inhibition [3]: Active
IC50 [4]: 59.7 µM
inhibition [5]: Active
inhibition [6]: Active
inhibition [7]: inactive
IC50 [8]: 48.3 µM

O=C(c1cc(Cc2n[nH]c(=O)c3ccccc23)ccc1F)N1CCN(C(=O)C2CC2)CC1
inhibition (HAP1 [1]): Active
inhibition (HAP1 [2]): Active

CC(=O)c1cccc(CCCOc2ccccc2C(N)=O)c1
inhibition [3]: Active

CC(=O)c1cccc(C(=O)Nc2ccccc2C(N)=O)c1
inhibition [7]: inactive
